The text below walks through data of ChEMBL document CHEMBL1671623, “Identification and biochemical characterization of small-molecule inhibitors of west nile virus serine protease by a high-throughput screen” (Antimicrob Agents Chemother, 2008).

Active and inactive are the calls of the source. The calls are words filed in the database; no cut-off is given here. Peptide text beside a SMILES is read from it. * marks the point of attachment. AMC = Cc1cc(=O)oc2cc(N*)ccc12; Boc = CC(C)(C)OC(=O)*

The subject of one data set is Vero. Kind of data set: (§1) Cytotoxicity against African green monkey Vero cells after 24 hrs by Cell Titer-Glo assay. The format is cell-based. The note with it: chlorocebus sabaeus, vero, 24 h. The procedure, abridged:
(§2)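 Vero cells seeded at 5,000 cells/well and grown 24 h at 37°C, 5% CO2. Compound added in triplicate in DMEM with 10% FBS and incubated a further 24 h. Viability read by CellTiter-Glo luminescence. Cytotoxicity expressed relative to no-compound wells; CC50 taken from the dose curve; two independent experiments.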

Data set [1] can be described thus: Inhibition of West Nile virus EG101 NS2BH/NS3 serine protease after 15 mins using Boc-Gly-Lys-Arg-AMC substrate by spectrofluorometry. The procedure, abridged:
(§3)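 His-tagged NS2BH/NS3 complex expressed in E. coli and purified by Talon affinity and Sephadex G-75. 67 nM protease preincubated 15 min at room temperature with 50 µM inhibitor in 200 mM Tris-HCl pH 9.5, 6 mM NaCl, 30% glycerol. Substrate added at 100 µM final (Boc-GKR-AMC for WNV, Boc-GRR-AMC for DENV2) for 15 min. AMC fluorescence read at ex 390/em 465 nm. Activity expressed as percent of no-inhibitor control; triplicate.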

A short description of data set [2]: Inhibition of Dengue virus 2 New Guinea C NS2BH/NS3 serine protease after 15 mins by spectrofluorometer in presence of Boc-Gly-Arg-Arg-AMC. On the set-up: species or system dengue virus type 2. The procedure, abridged:
as §3

The test system of data set [3] is West Nile virus. The data set can be described thus: Inhibition of West Nile virus EG101 NS2BH/NS3 serine protease after 15 mins using Z-Val-Lys-Arg-MNA substrate assessed as increase in apparent Km/apparent Vmax ratio of substrate by Sigma plot. The procedure, abridged:
(§4)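 Steady-state kinetics with purified NS2BH/NS3 protease. Enzyme preincubated 15 min at room temperature with inhibitor at 0, 1.5, 2.5, 5 or 10 µM. Substrate then added at eight concentrations (10–400 µM) for 15 min. AMC or MNA fluorescence converted to rate via a standard curve. Kmapp/Vmaxapp and 1/Vmaxapp plotted against inhibitor concentration; Ki from kinetic fitting; repeated three times.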

In data set [4] the target is Coagulation factor X (Homo sapiens) (UniProt P00742). Kind of data set: Inhibition of protease activity of factor 10a using Boc-Ile-Glu-Gly-Arg-AMC substrate. In outline: (§5)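 Trypsin (67 nM) or factor Xa (25 nM) preincubated 15 min at room temperature with 50 µM inhibitor in 200 mM Tris-HCl pH 9.5, 6 mM NaCl, 30% glycerol. Substrate added at 100 µM for 15 min: Z-Gly-Pro-Arg-pNA for trypsin, read by absorbance at 405 nm; Boc-Ile-Glu-Gly-Arg-AMC for factor Xa, read by fluorescence. Aprotinin as positive control; triplicate.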
Sequence of Coagulation factor X (Homo sapiens) (P00742 41-179 limits assumed): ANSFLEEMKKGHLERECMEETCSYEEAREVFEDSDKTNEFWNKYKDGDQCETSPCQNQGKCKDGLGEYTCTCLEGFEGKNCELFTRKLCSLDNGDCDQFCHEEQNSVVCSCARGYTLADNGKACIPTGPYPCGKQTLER
Sequence of Coagulation factor X (Homo sapiens) (P00742 235-488 limits assumed): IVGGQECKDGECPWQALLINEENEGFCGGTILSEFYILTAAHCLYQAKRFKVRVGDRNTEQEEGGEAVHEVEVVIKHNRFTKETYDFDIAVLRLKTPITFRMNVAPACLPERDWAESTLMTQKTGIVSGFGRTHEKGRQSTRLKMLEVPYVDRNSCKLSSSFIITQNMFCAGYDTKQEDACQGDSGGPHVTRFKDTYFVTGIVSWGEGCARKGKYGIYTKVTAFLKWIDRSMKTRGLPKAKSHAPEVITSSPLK

The subject of data set [5] is West Nile virus. The data set can be described thus: Antiviral activity against West Nile virus EG101 infected in Vero cells assessed as inhibition of viral replication measured 72 hrs post infection by luciferase reporter gene assay. The format is functional, organism-based. The procedure, abridged: (§6)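 Vero cells pretreated 30 min with twofold serial dilutions of inhibitor in MEM with 10% FBS and 1% penicillin-streptomycin. Then infected with WNV reporter virus particles carrying a Renilla luciferase subgenomic replicon (approx. 1 x 10^4 RVPs, MOI 0.5 to 1.0). Lysates assayed for luciferase. EC50 from variable-slope sigmoidal nonlinear regression; triplicate.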
(In general: A reporter such as luciferase makes a cellular process visible.)

The nature of data set [6]: Inhibition of protease activity of trypsin using Z-Gly-Pro-Arg-pNA substrate. The procedure, abridged:
as §5

Data set [7] in a line: as §1. Type of data set: cell-based. The note with it: chlorocebus sabaeus, Vero cells. The procedure, abridged: as §2
Data set [8] has as its system West Nile virus. The data set can be described thus: Antiviral activity against West Nile virus EG101 infected in Vero cells assessed as inhibition of viral replication measured 24 hrs post infection by luciferase reporter gene assay. The format is functional, organism-based. In outline: as §6
The subject of data set [9] is West Nile virus. Kind of data set: Antiviral activity against West Nile virus EG101 infected in Vero cells assessed as inhibition of viral replication measured 48 hrs post infection by luciferase reporter gene assay. Type of data set: functional, organism-based. In outline: as §6
In data set [10] the test system is West Nile virus. The data set can be described thus: Inhibition of West Nile virus EG101 NS2BH/NS3 serine protease after 15 mins using Boc-Gly-Lys-Arg-AMC substrate assessed as increase in apparent Km/apparent Vmax ratio of substrate by Sigma plot. In outline: as §4
The nature of data set [11]: Selectivity index, ratio of CC50 for African green monkey Vero cells to EC50 for West Nile virus EG101. Type of data set: toxicity, cell-based. The settings on record: read-out: Selectivity Index.

Usually Ki stands for the equilibrium dissociation constant of an inhibitor or competing ligand from its target. In the case of `COc1cccc(C(NC(=O)c2ccccc2)c2ccc3cccnc3c2O)c1` (configuration not stated), the Activity result in the data set on Vero was “Toxic”. The inhibition constant Ki came to 3.2 µM in data set [1] and 28.6 µM in [2].
The term Km denotes the substrate concentration at which the rate is half of its maximum. In the case of `Cc1cc(=O)oc2cc(NC(=O)[C@H](CCCNC(=N)N)NC(=O)[C@H](CCCCN)NC(=O)CNC(=O)OC(C)(C)C)ccc12` (Boc-Gly-Lys-Arg-{AMC}), the Km in the data set with West Nile virus [3] stood at 737 µM.
The CC50 is the concentration that lowers cell viability or growth by half. As usually defined, the EC50 is the midpoint of the concentration-response curve. Turning to `Oc1ccccc1C(Nc1nccs1)c1ccc2cccnc2c1O` (configuration not stated), the inhibition entry in [4] and in data set [6] was “inactive” in each case. Further, the inhibition result in the data set on West Nile virus [5], in the data set on West Nile virus [3], in the data set with West Nile virus [8] and with West Nile virus [10] was “Active” each time. In data set [7], this compound gave a CC50 at 24 h of 140 µM. Moreover, the EC50 in the data set on West Nile virus [9] worked out at 1.4 µM. Also, the inhibition constant Ki in data set [1] turned out to be 3.4 µM; in data set [2], 30.2 µM. In data set [11], the selectivity ratio worked out at 100.
On to `CCn1c(SCC(=O)c2ccccc2)nc2ccccc2c1=O`, for which the Ki came to 37.3 µM in [1] and 17 µM in data set [2].
